Measurements reported in PMC9123270 (The Journal of Biological Chemistry, 2022).
“And” between values parts separate entries of the source, which are not always exact repeats. Equal entries are not always repeated.

Assays:
[1] = target: Anopheles gambiae D7 long-form salivary protein AngaD7L2 (Anopheles gambiae); assay: SPR
[2] = PEAQ-ITC screen against five biogenic amines and five lipids; assay type: binding; details: leukotrienes other than LTC4
Outline: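 Isothermal titration calorimetry in TBS (20 mM Tris–HCl, 150 mM NaCl, pH 7.4) at 30 °C, 750 rpm. Protein at 5 μM was titrated with 10 μl injections of ligand at 50 μM every 150 s. Lipid ligands were dried under nitrogen, resuspended in TBS, vortexed and sonicated 10 min. Samples were degassed. Data were fitted to a single-site model. At least three replicates.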

[3] = system: Human platelet-rich plasma; assay: Platelet aggregation assay; assay type: cell-based
[4] = system: Third-order mesenteric arteries; assay: Vasoconstriction by pressure myography in isolated mesenteric arteries; parameters: species or system C57Bl/6J mice; details: for LogIC50 of vasoconstriction to U-46619: n = 6
normal control plasma [5] = assay: Plasma recalcification assay; assay type: biochemical, human
normal control plasma [6] = assay: Prothrombin; assay type: biochemical, human; details: recombinant protein 15 μM, 5 μl in 50 μl plasma
Outline: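 Normal control plasma (50 μl) was incubated 2 min at 37 °C with 5 μl of test protein (15 μM in Hepes buffer), Hepes buffer (negative control) or 3 μM Alboserpin (positive control). PT was started by adding Neoplastine CI Plus reagent, and clotting time was recorded with stirring. Run in triplicate.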

normal control plasma [7] = assay: Activated partial thromboplastin; assay type: biochemical, human; details: recombinant protein 15 μM, 5 μl in 50 μl plasma
Outline: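 Plasma (50 μl) was preincubated 2 min at 37 °C with 5 μl of test protein (15 μM in Hepes buffer), Hepes buffer (negative control) or 3 μM Alboserpin (positive control). aPTT reagent was added for 3 min at 37 °C, then clotting was started with prewarmed 25 mM CaCl2. Clotting time was recorded on a coagulation analyzer and converted to ratios. Run in triplicate.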

Molecule: human coagulation factor XIIa (enzyme)
- Kd [1]: 5.03 nM
- koff [1]: 0.403 s⁻¹
- kon [1]: 2.03e+08 M⁻¹ s⁻¹

Molecule: human coagulation factor XII (natural protein)
- Kd [1]: 16.4 nM
- koff [1]: 0.0169 s⁻¹
- kon [1]: 125000 M⁻¹ s⁻¹

Molecule: human coagulation factor XI (natural protein)
- Kd [1]: 8.47 nM
- koff [1]: 0.00696 s⁻¹
- kon [1]: 99200 M⁻¹ s⁻¹

B1: AngaD7L1: Recombinant Anopheles gambiae D7 long-form salivary protein, 6xHis-tagged, expressed in human embryonic kidney cells (protein, UniProt Q7PJ76 22-311, looked up)
Long form salivary protein …: FKALDPEEAWYVYERCHEDHLPSGPNRETYLKTWKFWKLEPNDAVTHCYVKCTLAGLQMYDEKTNTFKPETVPVQHEAYKSFTEVESSKVNELQQALSSLNAGSGSCAEVFNAYLPVHNKYVGVSRKIYHGTVDSVAKIYEAKPEIKKQEESFFAYCAKKALGANGKEGYTKLRDYELADSAEFRNAMDCVFRGFRYMDDSGLKVDEVVRDFNLINKSDLEPEVRSVLASCTGTQAYDYYSCLLNSPVKEDFRNAFYFHELRSANYGYLAMGKVYEGPEKVKEELKKLNY
modifications: 6xHis tag
- Binding of other leukotrienes [2]: did not bind any other leukotriene
- Effect on platelet aggregation ([3]; agonist 0.3 μM U-46619, protein 0.3 μM): reduced platelet aggregation
- Effect on platelet aggregation ([3]; agonist 0.3 μM U-46619, protein 1 μM): platelet aggregation was inhibited
- Effect on platelet aggregation ([3]; agonist 0.7 μM U-46619, protein 1 μM): platelet aggregation was inhibited
- Effect on platelet aggregation ([3]; agonist 0.7 μM U-46619, protein 3 μM): inhibited platelet aggregation
- Effect on platelet aggregation ([3]; agonist 1 μM arachidonic acid, protein at any concentration): no effect
- Effect on platelet aggregation ([3]; agonist 1 μg/ml collagen, protein 0.3 μM): did not inhibit platelet aggregation
- Effect on platelet aggregation ([3]; agonist 1 μg/ml collagen, protein 3 μM): reduced platelet aggregation
- Effect on platelet aggregation ([3]; agonist 10 μg/ml collagen, protein 1 μM): no effect
- LogIC50 of vasoconstriction to U-46619 ([4]; after AngaD7L1 washout): −8.10
- fold reduction in effective constrictive potency of U-46619 ([4]; in presence of AngaD7L1 10 μM): ~70 fold
- LogIC50 of vasoconstriction to U-46619 ([4]; in presence of AngaD7L1 10 μM): −6.4 and −6.38

B2: AngaD7L2: Recombinant Anopheles gambiae D7 long-form salivary protein, 6xHis-tagged, expressed in human embryonic kidney cells (protein)
chain: AQPWKALDPEQALYVYKRCYEDHLPAGSSRVTYLKSWNAWKLEPNDAVTHCYAKCVLIGLQLYEEKDKAFKSERIPVQHEAYKTLNEANSREVTEYQQALASINAGDGSCVALYNAYLPVHNKFVDLSRKLYHGTVEGAAKIYAAMPQIKQKGESFFAYCAKKIWGGYNKKEWKRGRNYELSGSSQFKKVIDCIFRGLRYMDDSGLKVDEVVRDFNLINKSDLEPEVRSVLASCTGTQAYDYYSCLLNSPVKEDFKNAFDFHELRSADYAFLLRGKVYEGPEQVKEEMKHLNTTVHF
modifications: left off: His6, C-terminal, state not stated
- Plasma recalcification (time to OD = 0.025) (normal control plasma [5]; final concentration 5 μM): entirely unable to coagulate
- Plasma recalcification (time to OD = 0.025) (normal control plasma [5]; serially diluted recombinant protein, versus Hepes buffer negative control): dose-dependent anticoagulant response
- PT clotting time (extrinsic pathway) (normal control plasma [6]): did not have an observable effect
- aPTT time to coagulation (intrinsic pathway) (normal control plasma [7]): significantly increased
